FN deposit inh – fibronectin deposition inhibition. AH1F fibroblasts, Alexa488-fibronectin deposition fluorescence, overnight. 350,000 tested, 0.086% active. inhibition, % at 12.6 µM. AID 743247;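 active means mean inhibition across replicates of 30% or more, regardless of how many single replicates reach that level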;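 further: positive control wells lacked labelled fibronectin entirely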
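Measured by – fluorescence 485/525 nm · System – AH1F fibroblast monolayer, labelled fibronectin deposition · Amount – 10000 cells per well · Buffer or medium – serum-reduced DMEM (2% serum) · Doses – single dose, pinned · Also added – fluorescent fibronectin at 24 nM final · Schedule – 1 h cell attachment, overnight exposure to compound and label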
MLL AF4-AF9 inh – blocks AF4 peptide binding to human AF9; P42568; AlphaScreen, biotin-AF4 peptide binding to FLAG-AF9; inhibition, % at 10 µM; 350,000 tested, 0.47% active;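 active means every replicate reaching a set inhibition limit, whatever the replicate mean, cut at about 25% in these data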;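 further: 0% = plate neutral control median and 100% = total signal loss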
FGF22 binding-1 – binders of recombinant human FGF22 by thermal shift | Q9HCT0 | SYPRO orange fluorescence; percent of sucrose octasulfate shift, DMSO zero | activity (Tm shift, normalised), % at 9.99 µM | 340,000 tested, 1.5% active | AID 651658;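 active means mean Tm shift, scaled 0 neutral to 100 positive control, at about 1.3% or above, every replicate too, limit read from the data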
Target sequence (Q9HCT0 whole entry, looked up): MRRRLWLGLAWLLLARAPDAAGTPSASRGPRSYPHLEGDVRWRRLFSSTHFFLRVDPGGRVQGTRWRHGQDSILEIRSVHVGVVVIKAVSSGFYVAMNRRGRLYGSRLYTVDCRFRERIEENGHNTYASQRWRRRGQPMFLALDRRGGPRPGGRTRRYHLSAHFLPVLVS
ERp5 block – inhibitors of human ERp5. ERp5 insulin aggregation, absorbance 650 nm, 90 min. 350,000 tested, 0.05% active. Q15084. inhibition, % at 9.99 µM;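 active means mean replicate inhibition above about 25%, with every replicate also reaching it, limit read from the data, passing the limit was not always enough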
ARNT-TACC3 inh – disrupts binding between human ARNT and TACC3; AlphaScreen His-ARNT PAS-B/GST-TACC3 binding, luminescence; TACC3 fragment carries E629A point mutation; Q9Y6A5; AID 623870; 390,000 tested, 0.66% active; inhibition, % at 9.99 µM;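 active means mean inhibition of replicates at least 50% and at least half of replicates each reaching 50%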;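 further: 0% = complete ARNT plus TACC3 wells and 100% = ARNT alone without TACC3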
PDI turbidity – blocks human protein disulfide isomerase activity; PDI insulin aggregation turbidity, A650, 90 min; inhibition, % at 10 µM; 350,000 tested, 0.052% active;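 active means mean inhibition across replicates of 30% or more, whatever share of single replicates reach that level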
Target sequence (P07237 whole entry, looked up): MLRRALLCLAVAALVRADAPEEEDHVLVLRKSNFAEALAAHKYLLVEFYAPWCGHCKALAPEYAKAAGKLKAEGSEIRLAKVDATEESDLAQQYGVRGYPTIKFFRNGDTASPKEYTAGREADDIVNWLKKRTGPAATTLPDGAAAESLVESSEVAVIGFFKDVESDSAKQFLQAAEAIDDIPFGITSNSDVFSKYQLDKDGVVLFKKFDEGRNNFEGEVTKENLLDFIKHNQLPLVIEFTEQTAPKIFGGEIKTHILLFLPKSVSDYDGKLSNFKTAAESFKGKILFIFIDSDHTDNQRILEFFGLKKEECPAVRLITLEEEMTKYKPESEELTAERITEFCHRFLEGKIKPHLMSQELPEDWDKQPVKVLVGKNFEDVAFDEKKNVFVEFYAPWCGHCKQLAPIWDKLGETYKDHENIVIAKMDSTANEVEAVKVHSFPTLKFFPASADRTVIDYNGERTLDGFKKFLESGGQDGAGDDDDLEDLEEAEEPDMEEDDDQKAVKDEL
FGF22 binding-2 – binders of human FGF22 by thermal shift | shares compounds with FGF22 binding-1 | recombinant FGF22 thermal shift, SYPRO orange fluorescence | thermal shift activity, °C (ΔTm) at 38 µM | 1,000 tested, 2% active | AID 720646;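 active means fitted rise in melting shift crosses a set limit at or below the top valid dose tested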
TSA no protein – shows thermal shift signal without protein, FGF22 counter-screen; 1,000 tested, 2% active; shares compounds with FGF22 binding-1; AC50, µM (series often up to 38 µM); compound-only SYPRO orange thermal shift counter-screen, no protein;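 active means rising signal whose fitted curve reaches the 0.54 level within the top valid dose, showing a melting point, actives reach about 13 µM in these data; inactive means the rest, including activity in the opposite direction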; further: value is where the raw curve crosses a fixed level and not half-maximal
* marks the source's active call; other numbers are inactive results; [ ] = another dose, or the depositor's remark. This is a sample that favours compounds with a hit; in the whole collection about 2.1% have one here.

`Cc1noc(C)c1S(=O)(=O)Nc1ccc2c(c1)CC(=O)N([C@@H](C)CO)C[C@@H](C)[C@@H](CN(C)Cc1ccc(Cl)c(Cl)c1)O2` gave FN deposit inh 0, MLL AF4-AF9 inh 4, FGF22 binding-1 1.5*, ERp5 block 0, ARNT-TACC3 inh -7, FGF22 binding-2 0.11[42 µM] and TSA no protein inactive.
Screening N#C[C@H]1[C@@H](c2ccc(C#CCC3CCCC3)cc2)[C@H](CO)N1C(=O)CN1CCOCC1 returned FN deposit inh 5, MLL AF4-AF9 inh 7, FGF22 binding-1 19*, ERp5 block -7, ARNT-TACC3 inh 3, FGF22 binding-2 0.21[42 µM] and TSA no protein inactive.
For C[C@@H]1CCCCO[C@H](CN(C)C(=O)c2ccccc2)[C@@H](C)CN([C@H](C)CO)C(=O)c2cc(NC(=O)C3CCCCC3)ccc2O1 the results were MLL AF4-AF9 inh -2, FGF22 binding-1 0, ERp5 block -2 and ARNT-TACC3 inh -1.
`CCC(=O)N1[C@@H](CO)[C@@H]2c3ccccc3N(S(=O)(=O)c3ccc(F)cc3)C[C@@H]21` gave FN deposit inh -7, MLL AF4-AF9 inh -3, FGF22 binding-1 1.4*, ERp5 block 2, ARNT-TACC3 inh -5, FGF22 binding-2 0.21 and TSA no protein inactive.
For CCC(=O)Nc1ccc2c(c1)OC[C@@H](C)N(CC1CCCCC1)C[C@@H](C)[C@H](OC)CN(C)C2=O the results were FN deposit inh -6.
`Cc1ccc2nc(-c3ccc(NC(=O)COCC(=O)O)cc3)sc2c1` gave FN deposit inh -1, MLL AF4-AF9 inh -2, FGF22 binding-1 23*, ERp5 block 0, ARNT-TACC3 inh -3, PDI turbidity -3, FGF22 binding-2 0.22 and TSA no protein inactive.
Screening Cc1cccc(OCC(=O)NCC(c2cccs2)N2CCOCC2)c1 (stereo not given) returned FN deposit inh -10, MLL AF4-AF9 inh -1, FGF22 binding-1 -1, ERp5 block 1, ARNT-TACC3 inh -3 and PDI turbidity -1.
For O=C(Nc1ccccc1)N1CCCCN2[C@@H](CO)[C@H](c3ccc(C#Cc4cccnc4)cc3)[C@@H]2C1 the results were MLL AF4-AF9 inh 1, FGF22 binding-1 0, ERp5 block 3 and ARNT-TACC3 inh 9.
`COc1ccc(S(=O)(=O)Nc2ccc3c(c2)C(=O)N([C@@H](C)CO)C[C@@H](C)[C@@H](CN(C)C)OCCCC[C@@H](C)O3)cc1` gave FN deposit inh -6, MLL AF4-AF9 inh -1, FGF22 binding-1 2.1*, ERp5 block 0, ARNT-TACC3 inh -2, FGF22 binding-2 0.075[42 µM] and TSA no protein inactive.
`CO[C@@H]1CN(C)C(=O)c2cc(NC(=O)C3CCC3)ccc2OC[C@@H](C)N(C(=O)c2ccccc2)C[C@H]1C` gave FN deposit inh 6, MLL AF4-AF9 inh -1, FGF22 binding-1 0, ERp5 block -3 and ARNT-TACC3 inh -3.
C[C@H]1CN([C@@H](C)CO)C(=O)c2cc(NC(=O)Cc3ccccc3)ccc2O[C@H]1CN(C)Cc1ccc2c(c1)OCO2 was read as FN deposit inh -1, MLL AF4-AF9 inh 0, FGF22 binding-1 3.0*, ERp5 block 3, ARNT-TACC3 inh -3, FGF22 binding-2 0.23 and TSA no protein inactive.
For COc1ccc2c3c([nH]c2c1)[C@H](CO)N(C(=O)Nc1ccc(F)cc1)CC31CCN(S(=O)(=O)c2cccc(C)c2)CC1 the results were MLL AF4-AF9 inh 2, FGF22 binding-1 0 and ERp5 block -2.
`C#CCNC(=O)C1=C[C@@H](c2ccc(C#C)cc2)C[C@@H](OCCCCO)O1` gave FN deposit inh -2, ARNT-TACC3 inh -5 and PDI turbidity 4.
`Cc1ccc(S(=O)(=O)N=Nc2c(O)[nH]c3ccccc23)cc1` gave ARNT-TACC3 inh 0 and PDI turbidity 2.
c1ccc(NCc2ccccn2)cc1 was read as FN deposit inh -1, MLL AF4-AF9 inh 0, FGF22 binding-1 1.4*, ERp5 block 1, ARNT-TACC3 inh -4, PDI turbidity 3, FGF22 binding-2 0.23 and TSA no protein inactive.
Cc1ccc(S(=O)(=O)Nc2ccc3c(c2)CC(=O)N([C@@H](C)CO)C[C@H](C)[C@@H](CN(C)S(C)(=O)=O)O3)cc1 was read as FN deposit inh 6, MLL AF4-AF9 inh 4, FGF22 binding-1 2.2*, ERp5 block -7, ARNT-TACC3 inh -6, FGF22 binding-2 0.029 and TSA no protein inactive.
Screening O=C(CN1CCOCC1)N1CC2(C1)[C@H](c1ccccc1)[C@@H](CO)N2Cc1ccccc1 returned FN deposit inh -6, MLL AF4-AF9 inh 0, FGF22 binding-1 0 and ERp5 block 1.
C[C@@H]1CN([C@@H](C)CO)C(=O)c2cc(NC(=O)C3CC3)ccc2O[C@@H]1CN(C)C(=O)Nc1ccc2c(c1)OCO2 was read as MLL AF4-AF9 inh -3, FGF22 binding-1 2.4*, ERp5 block -5, ARNT-TACC3 inh -2, FGF22 binding-2 -0.004[42 µM] and TSA no protein inactive.
Screening CCCC(=O)NC(c1ccco1)c1cc(Cl)c2cccnc2c1O (stereo not given) returned ARNT-TACC3 inh 1 and PDI turbidity 7.
For O=c1cc(N2CCN(c3ccc(F)cc3)CC2)[nH]c(=O)n1C1CCCCC1 the results were ARNT-TACC3 inh -1 and PDI turbidity -4.
For COCC(=O)NC[C@H]1[C@H](c2ccc(C3=CCCC3)cc2)[C@@H](CO)N1C(C)=O the results were FN deposit inh -1, MLL AF4-AF9 inh -2, FGF22 binding-1 1.3*, ERp5 block -1, ARNT-TACC3 inh -3, FGF22 binding-2 -0.058[42 µM] and TSA no protein inactive.
C[C@H](CO)N1C[C@H](C)[C@H](CN(C)Cc2cccnc2)OCc2cnnn2CCCC1=O was read as FN deposit inh -7, MLL AF4-AF9 inh 0, FGF22 binding-1 0, ERp5 block 3 and ARNT-TACC3 inh -8.
Screening C[C@H]1CN([C@@H](C)CO)C(=O)c2cc(NC(=O)c3ccncc3)ccc2O[C@@H]1CN(C)S(=O)(=O)c1ccc(Cl)cc1 returned FN deposit inh 2, MLL AF4-AF9 inh -2, FGF22 binding-1 0, ERp5 block -1 and ARNT-TACC3 inh 6.
For O=C1Nc2cc(Cl)c(Cl)cc2N(O)N1c1ccc(Cl)cc1 the results were MLL AF4-AF9 inh -2, FGF22 binding-1 28*, ERp5 block -1, ARNT-TACC3 inh -20, PDI turbidity -5, FGF22 binding-2 0.099 and TSA no protein inactive.
